From ChEMBL document CHEMBL1649438, “Activities of ceftobiprole and other cephalosporins against extracellular and intracellular (THP-1 macrophages and keratinocytes) forms of methicillin-susceptible and methicillin-resistant Staphylococcus aureus” (Antimicrob Agents Chemother, 2009) come the findings set out here.

For experiment [1], the system named is Staphylococcus aureus. Briefly: Antimicrobial activity against methicillin-susceptible Staphylococcus aureus ATCC 25923 infected in human keratinocytes assessed as bacterial count per mg of cell protein at high extracellular compound concentration after 24 hrs. In kind it is functional. The essentials: (§1)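 Primary human skin keratinocytes were grown in defined keratinocyte serum-free medium and infected with S. aureus to 1.5 × 10^6 to 3.0 × 10^6 CFU/mg cell protein. Cells were exposed 24 h to increasing extracellular concentrations. Response was the log10 CFU change from the postphagocytosis inoculum, fitted by a Hill equation with slope 1. Cs is the concentration giving CFU equal to the original inoculum, found by graphical interpolation.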

For experiment [2], the system named is Staphylococcus aureus. As to the kind of experiment: Ratio of MIC for hospital-acquired methicillin-resistant Staphylococcus aureus ATCC 33591 by microdilution method at pH 7.4 to ratio of MIC for hospital-acquired methicillin-resistant Staphylococcus aureus ATCC 33591 by microdilution method at pH 5.5. Format: functional. The essentials:
(§2)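 MICs were determined by broth microdilution at pH 7.4 and pH 5.5. Broth was adjusted before inoculation, and pH was confirmed maintained (±0.1 unit) at the end.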
(In general: In broth dilution the organism is exposed to a series of concentrations in liquid medium.)

For experiment [3], the system named is Staphylococcus aureus. As to the kind of experiment: Antimicrobial activity against methicillin-susceptible Staphylococcus aureus ATCC 25923 infected in human keratinocytes assessed as change in bacterial count after 24 hrs. Format: functional, organism-based. The settings on record: ATCC 25923, 24 h. The essentials:
as §1

Experiment [4] concerns Staphylococcus aureus. Briefly: Bacteriostatic activity against methicillin-resistant Staphylococcus aureus ATCC 33591 infected in human keratinocytes assessed as change in bacterial count after 24 hrs. Format: functional. The method, boiled down: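 Primary human skin keratinocytes were grown in defined keratinocyte serum-free medium, infected, then incubated 24 h with increasing extracellular drug concentrations. Response was the change in log10 CFU/mg cell protein versus the post-phagocytosis inoculum, fitted to a Hill equation with slope factor 1. Static concentration (mg/liter, total drug) was taken by graphical interpolation where CFU equalled the original inoculum.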

The subject of experiment [5] is Staphylococcus aureus. As to the kind of experiment: Antimicrobial activity against methicillin-resistant Staphylococcus aureus ATCC 33591 infected in human keratinocytes assessed as bacterial count per mg of cell protein at low extracellular compound concentration after 24 hrs. Format: functional. The method, boiled down:
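Primary human skin keratinocytes were grown in defined keratinocyte serum-free medium, infected with a postphagocytosis inoculum of 1.5 × 10⁶ to 3.0 × 10⁶ CFU/mg cell protein, then exposed 24 h to increasing extracellular antibiotic concentrations. Change in log10 CFU/mg protein from the inoculum was fitted to a Hill equation with slope 1. E0 and Emax were extrapolated to infinitely low and high concentrations, in total drug mg/liter.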

Experiment [6] deals with Staphylococcus aureus. Briefly: Antimicrobial activity against methicillin-susceptible Staphylococcus aureus ATCC 25923 infected in human keratinocytes assessed as bacterial count per mg of cell protein at low extracellular compound concentration after 24 hrs. In kind it is functional. The essentials:
as §1

Experiment [7] relates to Staphylococcus aureus. Briefly: Bacteriostatic activity against methicillin-susceptible Staphylococcus aureus ATCC 25923 infected in human keratinocytes assessed as change in bacterial count after 24 hrs. In kind it is functional. The method, boiled down:
as §1

Experiment [8] deals with Staphylococcus aureus. Briefly: Ratio of MIC for beta-lactamase-negative methicillin-susceptible Staphylococcus aureus ATCC 25923 by microdilution method at pH 7.4 to ratio of MIC for beta-lactamase-negative methicillin-susceptible Staphylococcus aureus ATCC 25923 by microdilution method at pH 5.5. Format: functional. The essentials: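 MICs were measured by broth microdilution, with the broth adjusted to pH 7.4 or pH 5.5 before inoculation. pH was confirmed at the end of the assay to within ±0.1 unit. The value is the fold decrease in MIC between pH 7.4 and pH 5.5.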

The subject of experiment [9] is Staphylococcus aureus. As to the kind of experiment: Ratio of MIC for hospital-acquired methicillin-resistant Staphylococcus aureus ATCC 33591 by microdilution method at pH 5.5 to MIC for beta-lactamase-negative methicillin-susceptible Staphylococcus aureus ATCC 25923 by microdilution method at pH 5.5. In kind it is functional. The method, boiled down:
as §2

Experiment [10] has as its system Staphylococcus aureus. As to the kind of experiment: Antimicrobial activity against hospital-acquired methicillin-resistant Staphylococcus aureus N4112910 obtained from nasal swap of patient by microdilution method at pH 5.5.
The test system of experiment [11] is Staphylococcus aureus. Briefly: microbe, parasite or virus in culture. The settings on record: ATCC 25923.
Experiment [12] deals with Staphylococcus aureus. As to the kind of experiment: Antimicrobial activity against hospital-acquired vancomycin-intermediate Staphylococcus aureus NRS126 obtained from bloodstream infection of patient by microdilution method at pH 5.5.
Experiment [13] concerns Staphylococcus aureus. As to the kind of experiment: microbe, parasite or virus in culture. The settings on record: ATCC 11632.

The structures appear in SMILES notation. Values after ≈ are worked out from the molar mass of the structure shown.

Take `CO[C@@]1(NC(=O)Cc2cccs2)C(=O)N2C(C(=O)O)=C(COC(N)=O)CS[C@@H]21` [CEFOXITIN]: the results for the log10cfu in experiment [1], in experiment [5] and in [6] were -0.91, 2.36 and 3.06, respectively. For the same compound, the “fold change (FC)” value is reported as 512 in [2] and 4 in [8]. In experiment [3], the 50% effective concentration (EC50) turned out to be 0.55 µg/mL (≈ 1.29 µM). In addition, the Activity in [4] was greater than 200 mg/L; in [7], 1.84 mg/L.
On to `CO/N=C(\C(=O)N[C@@H]1C(=O)N2C(C(=O)O)=C(CSc3nc(=O)c(O)nn3C)CS[C@H]12)c1csc(N)n1` [CEFTRIAXONE], for which the figures for the log10cfu in experiment [1], in experiment [5] and in experiment [6] were -0.3, 2.09 and 2.44, respectively. The “fold change (FC)” value was 512 in [2], 4 in experiment [9] and 16 in experiment [8]. In experiment [3], the EC50 was 1.83 µg/mL (≈ 3.3 µM). Besides, the Activity is reported as greater than 200 mg/L in experiment [4] and 14.8 mg/L in experiment [7].
Consider `CO/N=C(\C(=O)N[C@@H]1C(=O)N2C(C(=O)O)=C(COC(N)=O)CS[C@H]12)c1ccco1` [CEFUROXIME], for which the log10cfu in experiment [1] is -0.42; in [5] it was 2.75; in [6] it was 3.23. Further, the “fold change (FC)” value in experiment [2] worked out at 128; in experiment [9] it was 4; in experiment [8], 16. The EC50 in experiment [3] was determined as 0.27 µg/mL (≈ 0.636 µM). For the same compound, the Activity is listed as 200 mg/L in experiment [4] and 0.26 mg/L in experiment [7].
As to `CC1=C(C(=O)O)N2C(=O)[C@@H](NC(=O)[C@H](N)c3ccccc3)[C@H]2SC1` [CEPHALEXIN ANHYDROUS], the figures for the log10cfu in experiment [1], in experiment [5] and in experiment [6] were 0.035, 2.42 and 3.09, respectively. Further, the “fold change (FC)” value stood at 16 in [2], 16 in experiment [9] and 2 in experiment [8]. Moreover, in experiment [3], the concentration for a half-maximal effect (EC50) is 0.27 µg/mL (≈ 0.777 µM). Also, in experiment [7], the Activity was found to be 200 mg/L.
`CN[C@H](CC(C)C)C(=O)N[C@H]1C(=O)N[C@@H](CC(N)=O)C(=O)N[C@H]2C(=O)N[C@H]3C(=O)N[C@H](C(=O)N[C@H](C(=O)O)c4cc(O)cc(O)c4-c4cc3ccc4O)[C@H](O)c3ccc(c(Cl)c3)Oc3cc2cc(c3O[C@@H]2O[C@H](CO)[C@@H](O)[C@H](O)[C@H]2O[C@H]2C[C@](C)(N)[C@H](O)[C@H](C)O2)Oc2ccc(cc2Cl)[C@H]1O` [VANCOMYCIN]: the MIC in experiment [10], in experiment [11], in experiment [12] and in [13] was 0.25 µg/mL (≈ 0.173 µM) in each case.

Broadly, the EC50 is the concentration at which the effect is half-maximal.
